Type in all cases: functional
Test [1] concerns Paracentrotus lividus. Briefly: tubulin-destabilizing activity in sea urchin embryo assessed as embryo spinning treated immediately 8 to 10 hrs after fertilization. The procedure, abridged: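 Free-swimming sea urchin blastulae were treated and monitored for behavioural change. Reported value is the effective threshold concentration (EC), from duplicate measurements.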
Test [2] concerns Paracentrotus lividus. Briefly: Antiproliferative activity against sea urchin embryo assessed as cleavage arrest after 10 to 15 mins fertilization 45 to 60 mins before first mitotic cycle completion. The method in brief:
(§1)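 Phenotypic in vivo assay on fertilized sea urchin eggs, scored for cleavage alteration or arrest. Reported value is the effective threshold concentration (EC), from duplicate measurements.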

Test [3] has as its system Paracentrotus lividus. Briefly: Antiproliferative activity against sea urchin embryo assessed as cleavage alteration after 10 to 15 mins fertilization 45 to 60 mins before first mitotic cycle completion. The method in brief:
as §1

Regarding `COc1ccc(/C=C\c2cc(OC)c(OC)c(OC)c2)cc1O` [COMBRETASTATIN A4], the EC with Paracentrotus lividus [1] is 0.05 µM; in the test with Paracentrotus lividus [2] it was 0.01 µM; in the test on Paracentrotus lividus [3] it was 0.002 µM.
For `COc1ccc(C(=O)c2ccc3c(c2)OCCO3)cc1`, the figures for the EC in the test with Paracentrotus lividus [1], with Paracentrotus lividus [2] and in the test on Paracentrotus lividus [3] were above 5 µM, 1 µM and 0.5 µM, respectively.
In the case of `COc1ccc(C(=O)c2ccc3c(c2)OCCO3)cc1O`, the EC is above 5 µM in the test on Paracentrotus lividus [1], 0.2 µM with Paracentrotus lividus [2] and 0.1 µM in the test with Paracentrotus lividus [3].
In the same order, the values of `COc1ccc(C(=O)c2cc(OC)c(OC)c(OC)c2OC)cc1O` are above 5 µM, above 4 µM and 2 µM.
`COc1ccc(C(=O)c2cc(OC)c3c(c2)OCO3)cc1O`: the EC was determined as 0.1 µM in the test on Paracentrotus lividus [1], 0.01 µM with Paracentrotus lividus [2] and 0.001 µM in the test with Paracentrotus lividus [3].
For `COc1ccc(C(=O)c2cc3c(c(OC)c2OC)OCO3)cc1O`, the EC with Paracentrotus lividus [1] is above 5 µM; in the test with Paracentrotus lividus [2], 4 µM; in the test with Paracentrotus lividus [3], 1 µM.
In the same order, the values of `COc1ccc(C(=O)c2cc(OC)c3c(c2OC)OCO3)cc1O` are above 5 µM, above 4 µM and 2 µM.
On to `COc1ccc(/C=C\c2cc(OC)c3c(c2)OCO3)cc1O` [Combretastatin A-2], for which the EC was found to be 0.05 µM with Paracentrotus lividus [1], 0.01 µM in the test on Paracentrotus lividus [2] and 0.002 µM with Paracentrotus lividus [3].
For the compound `COc1ccc(C(=O)c2cc(OC)c(OC)c(OC)c2)cc1O` [PHENSTATIN], the values for the EC in the test on Paracentrotus lividus [1], in the test with Paracentrotus lividus [2] and in the test with Paracentrotus lividus [3] were 0.5 µM, 0.05 µM and 0.01 µM, respectively.

(Values after ChEMBL document CHEMBL1681762, “Application of plant allylpolyalkoxybenzenes in synthesis of antimitotic phenstatin analogues” (2011).)
